In ChEMBL document CHEMBL1142862, “Selective NR1/2B N-methyl-D-aspartate receptor antagonists among indole-2-carboxamides and benzimidazole-2-carboxamides” (J Med Chem, 2007):

What was measured:
[1] = biological target: T1, Glutamate receptor ionotropic, NMDA 2B (Rattus norvegicus, UniProt Q00960); experiment: Antagonist activity at NR2B NMDA receptor in Wistar rat neocortical cells assessed as inhibition of NMDA-evoked elevation of intracellular calcium concentration; assay type: functional, cell-based
Outline: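 Rat primary neocortical cultures (trypsinised cortex, poly-D-lysine coated wells, glial proliferation stopped with […], serum-free N2 medium) used after 3-10 days in vitro. Compound added (<0.1% DMSO), 5 min baseline, then 40 µM NMDA and 5 min fluorescence recording.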

[2] = biological target: T1, Glutamate receptor ionotropic, NMDA 2B; experiment: Displacement of [3H]Ro 25,6981 from NR2B NMDA receptor in rat forebrain
Outline: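 Rat forebrain membranes were washed and suspended in 5 mM TRIS-HCl, pH 7.4, at 1 mg protein/mL. They were incubated 2 h at room temperature with 4 nM [3H]Ro-25,6981 and at least seven compound concentrations. Nonspecific binding was defined with 10 µM Ro-25,6981. Bound and free ligand were separated by GF/B filtration, and filters were counted by liquid scintillation. Results were expressed as % inhibition of specific binding.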

Mus musculus [3] = experiment: Inhibition of formalin induced nociception in ip dosed NMRI mouse by measuring pain-related licking behavior in late phase; assay type: functional
Outline: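 Mouse formalin test: 20 µL 1% formalin in 0.9% saline injected s.c. into the dorsal right hindpaw. Compound given i.p. Pain-related licking scored at the peak of the second (persistent, 10-60 min) phase. ED50 reported.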

Mus musculus [4] = experiment: Inhibition of formalin induced nociception in orally dosed NMRI mouse by measuring pain-related licking behavior in late phase; assay type: functional; conditions: po
Outline: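 Mice fasted 14-16 h with free 20% glucose. Compound or vehicle (5% Tween 80) given orally 15 min before s.c. injection of 20 µL 1% formalin in 0.9% saline into the dorsal right hindpaw. Licking measured at the peak of the second phase (10-60 min). ED50 reported.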

T1 sequence (Q00960 whole entry): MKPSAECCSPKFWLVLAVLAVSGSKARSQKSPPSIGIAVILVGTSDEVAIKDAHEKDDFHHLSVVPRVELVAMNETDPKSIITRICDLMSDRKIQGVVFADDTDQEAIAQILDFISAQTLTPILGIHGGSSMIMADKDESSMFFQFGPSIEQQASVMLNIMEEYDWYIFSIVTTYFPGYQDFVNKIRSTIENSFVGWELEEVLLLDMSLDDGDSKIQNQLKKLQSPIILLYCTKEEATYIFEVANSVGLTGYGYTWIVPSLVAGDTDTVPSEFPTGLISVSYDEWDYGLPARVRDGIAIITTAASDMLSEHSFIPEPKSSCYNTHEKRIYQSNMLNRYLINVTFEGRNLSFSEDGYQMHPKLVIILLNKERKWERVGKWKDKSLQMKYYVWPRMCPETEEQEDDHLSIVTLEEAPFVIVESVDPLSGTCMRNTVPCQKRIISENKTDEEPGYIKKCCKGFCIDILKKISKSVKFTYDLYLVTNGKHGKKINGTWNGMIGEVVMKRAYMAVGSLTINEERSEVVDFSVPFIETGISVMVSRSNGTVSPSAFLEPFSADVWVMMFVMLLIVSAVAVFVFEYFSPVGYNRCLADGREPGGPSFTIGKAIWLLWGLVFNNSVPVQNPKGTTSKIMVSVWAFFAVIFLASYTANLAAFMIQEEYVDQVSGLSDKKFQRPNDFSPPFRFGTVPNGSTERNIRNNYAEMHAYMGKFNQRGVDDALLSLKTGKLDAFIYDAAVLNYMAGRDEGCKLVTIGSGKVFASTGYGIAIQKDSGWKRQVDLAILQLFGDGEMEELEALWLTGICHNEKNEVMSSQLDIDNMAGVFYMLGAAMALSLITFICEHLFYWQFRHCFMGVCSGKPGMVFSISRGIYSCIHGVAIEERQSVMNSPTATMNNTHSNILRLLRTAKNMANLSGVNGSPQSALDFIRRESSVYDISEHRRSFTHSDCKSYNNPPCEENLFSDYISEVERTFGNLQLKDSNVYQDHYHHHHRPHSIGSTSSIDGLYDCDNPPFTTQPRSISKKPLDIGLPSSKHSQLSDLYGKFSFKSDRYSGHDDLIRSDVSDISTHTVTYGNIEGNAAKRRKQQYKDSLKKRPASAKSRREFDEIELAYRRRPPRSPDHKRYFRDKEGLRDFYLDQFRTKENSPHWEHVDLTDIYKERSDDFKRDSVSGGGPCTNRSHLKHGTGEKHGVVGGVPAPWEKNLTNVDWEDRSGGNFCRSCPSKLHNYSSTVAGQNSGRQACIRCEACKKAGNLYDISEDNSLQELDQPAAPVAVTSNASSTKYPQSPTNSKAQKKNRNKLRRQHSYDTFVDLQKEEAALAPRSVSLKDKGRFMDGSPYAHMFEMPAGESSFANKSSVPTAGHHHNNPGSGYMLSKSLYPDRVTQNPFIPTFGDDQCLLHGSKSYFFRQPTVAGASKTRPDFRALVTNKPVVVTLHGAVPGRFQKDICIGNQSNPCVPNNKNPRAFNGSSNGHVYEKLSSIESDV

SMILES | IC50 [1] | IC50 [2] | ED50 (Mus musculus [3]) | ED50 (Mus musculus [4])
O=C(c1cc2cccc(O)c2[nH]1)N1CCC(Cc2ccccc2)CC1 | 165 nM | 380 nM | – | –
O=C(c1cc2cc(O)cc(O)c2[nH]1)N1CCC(Cc2ccccc2)CC1 | 31 nM | 106 nM | – | –
O=C(c1cc2c(O)cccc2[nH]1)N1CCC(Cc2ccccc2)CC1 | 16 nM | 18 nM | – | –
O=C(c1cc2cc(O)ccc2[nH]1)N1CCC(Cc2ccccc2)CC1 | 25 nM | 31 nM | – | –
O=C(c1cc2c(O)cc(O)cc2[nH]1)N1CCC(Cc2ccccc2)CC1 | 6.5 nM | 6 nM | – | –
COc1ccc(CC2CCCCN2C(=O)c2cc3ccc(O)cc3[nH]2)cc1 (configuration not stated) | > 8000 nM | – | – | –
O=C(c1nc2cc3[nH]c(=O)oc3cc2[nH]1)N1CCC(Cc2ccccc2)CC1 | 193 nM | – | – | –
Cc1ccc(OC2CCN(C(=O)c3nc4cc(O)ccc4[nH]3)CC2)cc1 | 1.1 nM | 3 nM | – | –
O=C(c1cc2c(ccc3[nH]ncc32)[nH]1)N1CCC(Cc2ccccc2)CC1 | 20 nM | 5 nM | – | –
N=C(c1cc2ccc(O)cc2[nH]1)N1CCC(Cc2ccccc2)CC1 | 8.5 nM | 10 nM | – | –
CS(=O)(=O)Nc1cccc2[nH]c(C(=O)N3CCC(Cc4ccccc4)CC3)cc12 | – | 215 nM | – | –
O=C(c1nc2cc(O)ccc2[nH]1)N1CCC(Oc2ccc(F)cc2)CC1 | 2.9 nM | 6 nM | – | –
Oc1ccc2cc(CN3CCC(Cc4ccccc4)CC3)[nH]c2c1 | 1160 nM | – | – | –
O=S(=O)(c1cc2ccc(O)cc2[nH]1)N1CCC(Cc2ccccc2)CC1 | > 8000 nM | – | – | –
O=C(c1cc2ccc(O)cc2o1)N1CCC(Cc2ccccc2)CC1 | – | > 10000 nM | – | –
Nc1ccc2cc(C(=O)N3CCC(Cc4ccccc4)CC3)[nH]c2c1 | 627 nM | – | – | –
O=C(c1ccccc1)C1CCN(C(=O)c2cc3ccc(O)cc3[nH]2)CC1 | 744 nM | – | – | –
O=C(c1cc2ccc(O)cc2[nH]1)N1CCC(C(O)c2ccccc2)CC1 (configuration not stated) | 111 nM | 60 nM | – | –
CS(=O)(=O)Nc1ccc2cc(C(=O)N3CCC(Cc4ccccc4)CC3)[nH]c2c1 | 30 nM | 9 nM | – | –
CS(=O)(=O)Nc1ccc2[nH]c(C(=O)N3CCC(Cc4ccccc4)CC3)cc2c1 | 631 nM | 1540 nM | – | –
COc1ccccc1CC1CCN(C(=O)c2cc3ccc(O)cc3[nH]2)CC1 | 249 nM | – | – | –
O=C(c1cc2cc(O)ccc2o1)N1CCC(Cc2ccccc2)CC1 | 1900 nM | > 10000 nM | – | –
Cc1cccc(CC2CCN(C(=O)c3nc4cc(O)ccc4[nH]3)CC2)c1 | 2.4 nM | 5 nM | – | –
COc1cccc(CC2CCN(C(=O)c3nc4cc(O)ccc4[nH]3)CC2)c1 | 2.5 nM | 3 nM | – | –
O=C(c1cc2ccc(O)cc2[nH]1)N1CCC(Cc2cccc(F)c2)CC1 | 38 nM | 31 nM | – | –

SMILES | IC50 [1] | IC50 [2] | ED50 (Mus musculus [3]) | ED50 (Mus musculus [4])
C[C@@H](CN1CCC(Cc2ccccc2)CC1)[C@@H](O)c1ccc(O)cc1 | 159 nM | – | 5.1 mg/kg | –
O=C(c1cc2ccc(O)cc2[nH]1)N1CCC(Cc2ccccc2)CC1 | – | – | – | 1.7 mg/kg
O=C(c1cc2ccc(O)cc2[nH]1)N1CCC(c2ccccc2)CC1 | > 8000 nM | – | – | –
O=C(c1cc2ccc(O)cc2[nH]1)N1CCC(CCc2ccccc2)CC1 | 875 nM | 359 nM | – | –
Cn1c(C(=O)N2CCC(Cc3ccccc3)CC2)cc2ccc(O)cc21 | 5770 nM | – | – | –
O=C(c1cc2c(NCc3ccccc3)cccc2[nH]1)N1CCC(Cc2ccccc2)CC1 | 47 nM | 191 nM | – | –
O=C(c1cc2ccc(O)cc2[nH]1)N1CCC(Cc2ccc(F)cc2)CC1 | 90 nM | 12 nM | – | –
Nc1cccc2[nH]c(C(=O)N3CCC(Cc4ccccc4)CC3)cc12 | 4.3 nM | 12 nM | – | –
O=C(c1cc2cc3[nH]c(=O)oc3cc2[nH]1)N1CCC(Cc2ccccc2)CC1 | – | 23 nM | – | –
Nc1ccc2[nH]c(C(=O)N3CCC(Cc4ccccc4)CC3)nc2c1 | 40 nM | 143 nM | – | –
O=C(c1cc2cc(O)ccc2s1)N1CCC(Cc2ccccc2)CC1 | 5610 nM | > 10000 nM | – | –
Cc1ccc(CC2CCN(C(=O)c3cc4ccc(O)cc4[nH]3)CC2)cc1 | 208 nM | 28 nM | – | –
COc1ccc(CC2CCN(C(=O)c3cc4ccc(O)cc4[nH]3)CC2)cc1 | 80 nM | 17 nM | – | –
O=C(c1cc2c(ccc3[nH]cnc32)[nH]1)N1CCC(Cc2ccccc2)CC1 | 50 nM | 6 nM | – | –
O=C(c1nc2cc(O)ccc2[nH]1)N1CCC(Oc2ccc(Cl)cc2)CC1 | 1.7 nM | 14 nM | – | –
O=C(c1nc2c(O)ccc(O)c2[nH]1)N1CCC(Cc2ccccc2)CC1 | 3 nM | 10 nM | – | –
Nc1ccc2[nH]c(C(=O)N3CCC(Cc4ccccc4)CC3)cc2c1 | 596 nM | – | – | –
O=C(c1cc2c(ccc3cn[nH]c32)[nH]1)N1CCC(Cc2ccccc2)CC1 | 58 nM | 64 nM | – | –
O=C(c1nc2ccc(O)cc2s1)N1CCC(Cc2ccccc2)CC1 | 2600 nM | – | – | –
O=C(c1cc2ccc(O)cc2[nH]1)N1CCC(OCc2ccccc2)CC1 | 16 nM | 47 nM | – | –
CS(=O)(=O)Nc1ccc2[nH]c(C(=O)N3CCC(Cc4ccccc4)CC3)nc2c1 | 1.3 nM | 3 nM | – | –
O=C(c1cc2ccc(O)cc2[nH]1)N1CCC(Oc2ccccc2)CC1 | 107 nM | 89 nM | – | –
CS(=O)(=O)Nc1ccc2nc(CN3CCC(Cc4ccccc4)CC3)[nH]c2c1 | 8.6 nM | – | – | –
O=c1[nH]c2ccc([S+]([O-])CCN3CCC(Cc4ccc(F)cc4)CC3)cc2o1 (configuration not stated) [BESONPRODIL] | – | – | – | 2.4 mg/kg
C[C@@H]([C@@H](O)c1ccc(O)cc1)N1CCC(O)(c2ccccc2)CC1 [TRAXOPRODIL] | – | – | – | > 20 mg/kg
